Read-outs that look alike come from different tables or passages of the source.
What was measured:
PaTrmD [1] = target: T1, PaTrmD (Pseudomonas aeruginosa, UniProt Q9HXQ1); experiment: TrmD inhibitor assay; assay type: biochemical; conditions: for reduction of enzyme inhibitory activity compared with the alkyl chain: ethylene glycol substituents
T1 sequence (Q9HXQ1 5-250): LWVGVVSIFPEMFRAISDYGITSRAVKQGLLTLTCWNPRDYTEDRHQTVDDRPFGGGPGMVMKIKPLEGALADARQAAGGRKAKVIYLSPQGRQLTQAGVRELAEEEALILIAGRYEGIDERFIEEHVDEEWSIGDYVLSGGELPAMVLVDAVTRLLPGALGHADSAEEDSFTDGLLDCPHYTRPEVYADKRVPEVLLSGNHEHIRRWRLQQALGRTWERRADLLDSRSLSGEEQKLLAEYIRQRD
In short: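 E. coli-expressed PaTrmD (IMAC and size-exclusion purified, 8 nM) was preincubated 15 min at ambient temperature with serially diluted inhibitor (0–500 μM). Reaction buffer was 50 mM Tris-HCl pH 8.0, 80 mM NaCl, 1 mM MgCl2, 0.5 mM DTT and 0.01% Triton X-100, with 2 μM SAM and 0.5 μM in vitro-transcribed tRNALeu(CAG). Reactions ran 45 min at 37 °C. SAH was detected by MTase-Glo luminescence against an SAH standard curve.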

bacteria = conditions: in words; cited from earlier work
PaTrmD [2] = target: T1, PaTrmD; experiment: Thermal stability; assay type: binding
PaTrmD [3] = target: T1, PaTrmD; conditions: ref 15 (Hill et al.); cited from earlier work
PaTrmD [4] = target: T1, PaTrmD; experiment: Surface plasmon resonance; assay type: binding; conditions: SPR
SaTrmD = target: T2, SaTrmD (Staphylococcus aureus, UniProt Q2FZ43); conditions: cited from earlier work
T2 sequence (Q2FZ43 1-245): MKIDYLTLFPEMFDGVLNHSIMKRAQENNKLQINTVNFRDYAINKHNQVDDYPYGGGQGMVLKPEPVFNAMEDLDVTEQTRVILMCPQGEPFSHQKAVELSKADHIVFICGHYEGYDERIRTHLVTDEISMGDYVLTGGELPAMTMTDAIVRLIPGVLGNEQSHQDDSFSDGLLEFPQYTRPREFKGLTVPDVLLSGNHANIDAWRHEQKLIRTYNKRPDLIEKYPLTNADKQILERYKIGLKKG

[5] = tested on: collection of Gram-positive and Gram-negative bacteria; experiment: Single-dose; assay type: cell-based; conditions: against Gram-positive bacteria and mycobacteria; single dose 100 μM
[6] = PaTrmD, O^6-substituted thienopyrimidinones, NA = not active up to 50 μM

## 4-(Hexyloxy)-N-(4-((octylamino)methyl)benzyl)thieno[2,3-d]pyrimidine-5-carboxamide [Compound 44]
PaTrmD [1]; [6]
  IC50: > 50 µM

## 4-Methoxy-N-(4-(morpholinomethyl)benzyl)thieno[2,3-d]pyrimidine-5-carboxamide [Compound 45]
PaTrmD [1]; [6]
  IC50: > 50 µM

## NC1CCN(Cc2ccc(CNC(=O)c3csc4nc[nH]c(=O)c34)cc2)CC1 [AZ51]
bacteria
  antibacterial activity: lacked antibacterial activity
PaTrmD [2]
  Tm higher than thermostabilization conferred by SAH: 17 °C
PaTrmD [3]
  IC50: 39 nM
PaTrmD [4]; PaTrmD
  faster on-rate (association rate) compared to SAH: ~2 fold
  slower off-rate (dissociation rate) compared to SAH: ~30 fold
SaTrmD
  IC50: 1200 nM

## O=C(NCc1ccc(CN2CCCCC2)cc1)c1csc2nc[nH]c(=O)c12 [Compound 9, 4-Oxo-N-(4-(piperidin-1-ylmethyl)benzyl)-3,4-dihydrothieno[2,3-d]pyrimidine-5-carboxamide]
PaTrmD [1]; PaTrmD
  reduction of inhibitory activity compared with AZ51: 6–16 fold

## O=C(NCc1ccc(CN2CCOCC2)cc1)c1csc2nc[nH]c(=O)c12 [Compound 10, N-(4-(Morpholinomethyl)benzyl)-4-oxo-3,4-dihydrothieno[2,3-d]pyrimidine-5-carboxamide]
PaTrmD [1]; PaTrmD
  reduction of inhibitory activity compared with AZ51: 6–16 fold

## O=C(NCc1ccc(CNCc2ccccc2)cc1)c1csc2nc[nH]c(=O)c12 [Compound 14, N-(4-((Benzylamino)methyl)benzyl)-4-oxo-3,4-dihydrothieno[2,3-d]pyrimidine-5-carboxamide]
PaTrmD [1]; PaTrmD
  TrmD inhibitory activity (in words): submicromolar activity

## CCCCCCCCNCc1ccc(CNC(=O)c2csc3nc[nH]c(=O)c23)cc1 [Compound 15, N-(4-((Octylamino)methyl)benzyl)-4-oxo-3,4-dihydrothieno[2,3-d]pyrimidine-5-carboxamide]
[5]
  growth inhibitory activity at 100 μM: showed growth inhibitory activity
PaTrmD [1]
  IC50: 0.02 ± 0.01 µM
PaTrmD [1]; PaTrmD, tRNA competition assay, from 0.02 to 0.26 μM
  increase of IC50 when tRNA concentration was increased: 13 fold
PaTrmD [4]
  higher binding affinity (KD) to PaTrmD compared with AZ51: ~50 fold

## O=C(NCc1ccc(CNC2CCCCC2)cc1)c1csc2nc[nH]c(=O)c12 [Compound 16, N-(4-((Cyclohexylamino)methyl)benzyl)-4-oxo-3,4-dihydrothieno[2,3-d]pyrimidine-5-carboxamide]
PaTrmD [1]; PaTrmD
  TrmD inhibitory activity (in words): submicromolar activity

## O=C(NCc1ccc(CNC23CC4CC(CC(C4)C2)C3)cc1)c1csc2nc[nH]c(=O)c12 [Compound 17, N-(4-((((3s,5s,7s)-Adamantan-1-yl)amino)methyl)benzyl)-4-oxo-3,4-dihydrothieno[2,3-d]pyrimidine-5-carboxamide]
PaTrmD [1]; PaTrmD
  TrmD inhibitory activity (in words): submicromolar activity

## CCCCCCCCN(Cc1ccccc1)Cc1ccc(CNC(=O)c2csc3nc[nH]c(=O)c23)cc1 [Compound 20, N-(4-((Benzyl(octyl)amino)methyl)benzyl)-4-oxo-3,4-dihydrothieno[2,3-d]pyrimidine-5-carboxamide]
PaTrmD [1]; PaTrmD
  TrmD inhibitory activity (in words): nearly abolished

## CCCCCCCCCCNCc1ccc(CNC(=O)c2csc3nc[nH]c(=O)c23)cc1 [Compound 23, N-(4-((Decylamino)methyl)benzyl)-4-oxo-3,4-dihydrothieno[2,3-d]pyrimidine-5-carboxamide]
[5]
  growth inhibitory activity at 100 μM: showed growth inhibitory activity

## CCCCCCCCCCCCNCc1ccc(CNC(=O)c2csc3nc[nH]c(=O)c23)cc1 [Compound 24, N-(4-((Dodecylamino)methyl)benzyl)-4-oxo-3,4-dihydrothieno[2,3-d]pyrimidine-5-carboxamide]
[5]
  growth inhibitory activity at 100 μM: showed growth inhibitory activity

## O=C(NCc1ccc(CNCCOCCO)cc1)c1csc2nc[nH]c(=O)c12 [Compound 25, N-(4-(((2-(2-Hydroxyethoxy)ethyl)amino)methyl)benzyl)-4-oxo-3,4-dihydrothieno[2,3-d]pyrimidine-5-carboxamide]
PaTrmD [1]; PaTrmD
  reduction of enzyme inhibitory activity compared with the alkyl chain: 4–8 fold

## CCOCCOCCNCc1ccc(CNC(=O)c2csc3nc[nH]c(=O)c23)cc1 [Compound 26, N-(4-(((2-(2-Ethoxyethoxy)ethyl)amino)methyl)benzyl)-4-oxo-3,4-dihydrothieno[2,3-d]pyrimidine-5-carboxamide]
PaTrmD [1]; PaTrmD
  reduction of enzyme inhibitory activity compared with the alkyl chain: 4–8 fold

## N-(4-((Benzylamino)methyl)benzyl)-4-methoxythieno[2,3-d]pyrimidine-5-carboxamide [Compound 39]
PaTrmD [1]; [6]
  IC50: > 50 µM

## N-(4-((Benzylamino)methyl)benzyl)-4-propoxythieno[2,3-d]pyrimidine-5-carboxamide [Compound 40]
PaTrmD [1]; [6]
  IC50: > 50 µM

## N-(4-((Octylamino)methyl)benzyl)-4-propoxythieno[2,3-d]pyrimidine-5-carboxamide [Compound 43]
PaTrmD [1]; [6]
  IC50: > 50 µM

## N-(4-(Morpholinomethyl)benzyl)-4-propoxythieno[2,3-d]pyrimidine-5-carboxamide [Compound 46]
PaTrmD [1]; [6]
  IC50: > 50 µM
